The values that follow come from ChEMBL document CHEMBL1275567, “In vitro activity of TR-700, the antibacterial moiety of the prodrug TR-701, against linezolid-resistant strains” (2008).

Holding throughout (type): functional
For assay [1], the system named is Staphylococcus aureus. Briefly: Antimicrobial activity against linezolid-resistant methicillin-resistant Staphylococcus aureus NRS271 harboring G2576U mutation in peptidyl transferase centre by broth microdilution method. The method in brief: (§1)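 MIC by CLSI broth microdilution for aerobically growing bacteria, in Mueller-Hinton II broth. Test organisms were recent clinical isolates from diverse geographic centers plus laboratory-derived oxazolidinone-resistant mutants. QC strains S. aureus ATCC 29213 and E. faecalis ATCC 29212 were included in each assay set to confirm proper assay performance.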

Assay [2] has as its system Staphylococcus aureus. Briefly: Antimicrobial activity against linezolid-resistant methicillin-resistant Staphylococcus aureus NRS120 harboring G2576U mutation in peptidyl transferase centre by broth microdilution method. On the technique in general: Broth dilution looks for growth in wells or tubes with falling amounts of substance.
For a further assay, the system named is Staphylococcus hominis. Briefly: Antimicrobial activity against linezolid-resistant Staphylococcus hominis by broth microdilution method. The method in brief: as §1
Assay [3] deals with Staphylococcus epidermidis. Briefly: Antimicrobial activity against linezolid-resistant Staphylococcus epidermidis by broth microdilution method. In outline: as §1
Assay [4] deals with Staphylococcus aureus. Briefly: Antimicrobial activity against linezolid-resistant Staphylococcus aureus 004-737X harboring plasmid borne cfr gene by broth microdilution method. The method in brief:
as §1

In assay [5] the test system is Staphylococcus aureus. Briefly: Antimicrobial activity against linezolid-resistant methicillin-resistant Staphylococcus aureus NRS127 by broth microdilution method. The method in brief: as §1
Assay [6] concerns Staphylococcus aureus. Briefly: Antimicrobial activity against linezolid-resistant Staphylococcus aureus by broth microdilution method. In outline: as §1
In assay [7] the test system is Staphylococcus aureus. Briefly: Antimicrobial activity against linezolid-resistant methicillin-resistant Staphylococcus aureus NRS119 harboring G2576U mutation in peptidyl transferase centre by broth microdilution method. In outline: as §1
Assay [8] concerns Staphylococcus aureus. Briefly: Antimicrobial activity against linezolid-resistant Staphylococcus aureus 1652 harboring U2500A mutation in peptidyl transferase centre by broth microdilution method. In outline: as §1
Assay [9] concerns Enterococcus faecium. Briefly: Antimicrobial activity against linezolid-resistant Enterococcus faecium 854 harboring G2576U mutation in peptidyl transferase centre by broth microdilution method. The method in brief:
as §1

For a further assay, the system named is Mammaliicoccus sciuri. Briefly: Antimicrobial activity against linezolid-resistant Staphylococcus sciuri by broth microdilution method. In outline:
as §1

For assay [10], the system named is Staphylococcus aureus. Briefly: Antimicrobial activity against linezolid-resistant Staphylococcus aureus 480 harboring G2447U in peptidyl transferase centre by broth microdilution method. In outline: as §1
Assay [11] relates to Enterococcus faecalis. Briefly: Antimicrobial activity against linezolid-resistant Enterococcus faecalis 413 harboring G2576U mutation in peptidyl transferase centre by broth microdilution method. In outline: as §1
In assay [12] the test system is Enterococcus faecalis. Briefly: Antimicrobial activity against linezolid-resistant Enterococcus faecalis by broth microdilution method. The method in brief:
as §1

Assay [13] relates to Staphylococcus aureus. Briefly: Antimicrobial activity against linezolid-resistant Staphylococcus aureus CM/05 3067 harboring chromosomal cfr gene by broth microdilution method. The method in brief: as §1
Assay [14] concerns Staphylococcus aureus. Briefly: Antimicrobial activity against linezolid-resistant Staphylococcus aureus 425 harboring G2447U in peptidyl transferase centre by broth microdilution method. The method in brief:
as §1

The subject of assay [15] is Staphylococcus aureus. Briefly: Antimicrobial activity against linezolid-resistant Staphylococcus aureus 131-6952X harboring plasmid borne cfr gene by broth microdilution method. The method in brief:
as §1

Assay [16] relates to Staphylococcus aureus. Briefly: Antimicrobial activity against linezolid-resistant methicillin-resistant Staphylococcus aureus NRS121 harboring G2576U mutation in peptidyl transferase centre by broth microdilution method. The method in brief: as §1
Assay [17] deals with Enterococcus faecium. Briefly: Antimicrobial activity against linezolid-resistant Enterococcus faecium by broth microdilution method. The method in brief:
as §1

The test system of assay [18] is Enterococcus faecalis. Briefly: Antimicrobial activity against linezolid-resistant Enterococcus faecalis 414 harboring G2576U mutation in peptidyl transferase centre by broth microdilution method. The method in brief: as §1
Assay [19] deals with Staphylococcus aureus. Briefly: Antimicrobial activity against Staphylococcus aureus 1651 harboring G2576U mutation in peptidyl transferase centre by broth microdilution method. In outline: as §1
For assay [20], the system named is Staphylococcus aureus. Briefly: Antimicrobial activity against […] 29213 by broth microdilution method. In outline:
as §1

In assay [21] the test system is Enterococcus faecalis. Briefly: Antimicrobial activity against linezolid-resistant Enterococcus faecalis 412 harboring G2576U mutation in peptidyl transferase centre by broth microdilution method. In outline:
as §1

The subject of assay [22] is Enterococcus faecalis. Briefly: Antimicrobial activity against linezolid-resistant Enterococcus faecalis 3128 harboring G2576U mutation in peptidyl transferase centre by broth microdilution method. In outline:
as §1

In assay [23] the test system is Enterococcus faecalis. Briefly: Antimicrobial activity against linezolid-resistant Enterococcus faecalis 411 harboring G2576U mutation in peptidyl transferase centre by broth microdilution method. The method in brief:
as §1

For assay [24], the system named is Enterococcus faecalis. Briefly: Antimicrobial activity against linezolid-resistant Enterococcus faecalis 1172 harboring G2576U mutation in peptidyl transferase centre by broth microdilution method. The method in brief:
as §1

Assay [25] has as its system Enterococcus faecalis. Briefly: Antimicrobial activity against linezolid-resistant Enterococcus faecalis 3124 harboring G2576U mutation in peptidyl transferase centre by broth microdilution method. In outline: as §1

≈ marks a conversion by molar mass, not a printed value.

As a reminder, the MIC is the lowest concentration found to suppress growth. A word on the MIC50: it is the lowest concentration that inhibits either 50% of growth or 50% of the strains tested, depending on the study. Read a low MIC50 as greater potency. For orientation: MIC90 means the lowest concentration that inhibits either 90% of growth or 90% of the strains tested, depending on the study. Read a high MIC90 as weaker potency. Consider `CC(=O)NC[C@H]1CN(c2ccc(N3CCOCC3)c(F)c2)C(=O)O1` [LINEZOLID], for which the MIC is 32 µg/mL (≈ 94.9 µM) with Staphylococcus aureus [1]; 64 µg/mL (≈ 190 µM) with Staphylococcus aureus [2]; 16 µg/mL (≈ 47.4 µM) in the assay with Staphylococcus hominis; 8 µg/mL (≈ 23.7 µM) against Staphylococcus aureus [4]; 8 µg/mL (≈ 23.7 µM) with Staphylococcus aureus [5]; 64 µg/mL (≈ 190 µM) with Staphylococcus aureus [7]. Besides, the MIC with Staphylococcus aureus [8] is 32 µg/mL (≈ 94.9 µM); in the assay with Enterococcus faecium [9], 16 µg/mL (≈ 47.4 µM); against Mammaliicoccus sciuri, 16 µg/mL (≈ 47.4 µM); with Staphylococcus aureus [10], > 32 µg/mL; against Enterococcus faecalis [11], 32 µg/mL (≈ 94.9 µM); in the assay on Staphylococcus aureus [13], 16 µg/mL (≈ 47.4 µM). Moreover, the minimal inhibitory concentration (MIC) in the assay on Staphylococcus aureus [14] is 32 µg/mL (≈ 94.9 µM); against Staphylococcus aureus [15], 32 µg/mL (≈ 94.9 µM); against Staphylococcus aureus [16] it was 64 µg/mL (≈ 190 µM); in the assay on Enterococcus faecalis [18], 32 µg/mL (≈ 94.9 µM); in the assay with Staphylococcus aureus [19] it was 16 µg/mL (≈ 47.4 µM). Also, the MIC50 stood at 32 µg/mL (≈ 94.9 µM) in [3], 2 µg/mL (≈ 5.93 µM) in the assay with Staphylococcus aureus [6], 32 µg/mL (≈ 94.9 µM) against Enterococcus faecalis [12] and 32 µg/mL (≈ 94.9 µM) against Enterococcus faecium [17]. Further, the MIC90 in assay [3] was > 128 µg/mL; in the assay on Staphylococcus aureus [6], 16 µg/mL (≈ 47.4 µM); against Enterococcus faecalis [12] it was 32 µg/mL (≈ 94.9 µM); in the assay on Enterococcus faecium [17], 64 µg/mL (≈ 190 µM).

As to `Cc1onc(-c2ccccc2)c1C(=O)N[C@@H]1C(=O)N2[C@@H]1SC(C)(C)[C@@H]2C(=O)O` [OXACILLIN], the minimal inhibitory concentration (MIC) against Staphylococcus aureus [4] was > 2 µg/mL; in the assay with Staphylococcus aureus [20] it was 0.12 µg/mL (≈ 0.299 µM); against Staphylococcus aureus [5], 32 µg/mL (≈ 79.7 µM); with Staphylococcus aureus [8], 32 µg/mL (≈ 79.7 µM); against Enterococcus faecium [9], > 32 µg/mL; in the assay on Staphylococcus aureus [10] it was < 0.03 µg/mL. For the same compound, the MIC is > 32 µg/mL against Enterococcus faecalis [11]; 16 µg/mL (≈ 39.9 µM) in the assay with Enterococcus faecalis [21]; > 32 µg/mL in the assay with Staphylococcus aureus [13]; 0.12 µg/mL (≈ 0.299 µM) with Staphylococcus aureus [14]; > 2 µg/mL with Staphylococcus aureus [15]; 2 µg/mL (≈ 4.98 µM) against Enterococcus faecalis [22]. The MIC in the assay on Enterococcus faecalis [23] is > 32 µg/mL; against Enterococcus faecalis [24], 32 µg/mL (≈ 79.7 µM); against Enterococcus faecalis [18], 16 µg/mL (≈ 39.9 µM); with Staphylococcus aureus [19] it was > 32 µg/mL; against Enterococcus faecalis [25], 8 µg/mL (≈ 19.9 µM).

For `CC1(C)S[C@@H]2[C@H](NC(=O)Cc3ccccc3)C(=O)N2[C@H]1C(=O)O` [PENICILLIN G], the MIC worked out at 1 µg/mL (≈ 2.99 µM) with Staphylococcus aureus [20]; 16 µg/mL (≈ 47.8 µM) against Staphylococcus aureus [5]; 32 µg/mL (≈ 95.7 µM) with Staphylococcus aureus [8]; 0.25 µg/mL (≈ 0.748 µM) in the assay with Staphylococcus aureus [10]; 4 µg/mL (≈ 12 µM) in the assay on Enterococcus faecalis [11]; 2 µg/mL (≈ 5.98 µM) in the assay with Enterococcus faecalis [21]. Also, the MIC was 1 µg/mL (≈ 2.99 µM) with Staphylococcus aureus [14]; 4 µg/mL (≈ 12 µM) against Enterococcus faecalis [23]; 4 µg/mL (≈ 12 µM) against Enterococcus faecalis [24]; 1 µg/mL (≈ 2.99 µM) against Enterococcus faecalis [18]; 16 µg/mL (≈ 47.8 µM) against Staphylococcus aureus [19].

As for `Cn1nnc(-c2ccc(-c3ccc(N4C[C@H](CO)OC4=O)cc3F)cn2)n1` [TEDIZOLID], the MIC turned out to be 2 µg/mL (≈ 5.4 µM) against Staphylococcus aureus [1]; 8 µg/mL (≈ 21.6 µM) against Staphylococcus aureus [2]; 2 µg/mL (≈ 5.4 µM) against Staphylococcus hominis; 0.5 µg/mL (≈ 1.35 µM) with Staphylococcus aureus [4]; 1 µg/mL (≈ 2.7 µM) in the assay on Staphylococcus aureus [20]; 1 µg/mL (≈ 2.7 µM) against Staphylococcus aureus [5]. Further, the MIC against Staphylococcus aureus [7] worked out at 4 µg/mL (≈ 10.8 µM); in the assay on Staphylococcus aureus [8], 4 µg/mL (≈ 10.8 µM); against Enterococcus faecium [9], 2 µg/mL (≈ 5.4 µM); in the assay on Mammaliicoccus sciuri, 2 µg/mL (≈ 5.4 µM); in the assay with Staphylococcus aureus [10] it was 16 µg/mL (≈ 43.2 µM); in the assay with Enterococcus faecalis [21], 2 µg/mL (≈ 5.4 µM). Besides, the MIC against Staphylococcus aureus [13] is 1 µg/mL (≈ 2.7 µM); in the assay on Staphylococcus aureus [14] it was 8 µg/mL (≈ 21.6 µM); in the assay on Staphylococcus aureus [15], 1 µg/mL (≈ 2.7 µM); against Staphylococcus aureus [16], 4 µg/mL (≈ 10.8 µM); against Enterococcus faecalis [23], 2 µg/mL (≈ 5.4 µM); against Staphylococcus aureus [19], 2 µg/mL (≈ 5.4 µM). Further, the MIC50 in [3] was found to be 4 µg/mL (≈ 10.8 µM); in the assay with Staphylococcus aureus [6], 0.25 µg/mL (≈ 0.675 µM); against Enterococcus faecalis [12], 4 µg/mL (≈ 10.8 µM); against Enterococcus faecium [17], 2 µg/mL (≈ 5.4 µM). In addition, the MIC90 in [3] was 8 µg/mL (≈ 21.6 µM); against Staphylococcus aureus [6] it was 2 µg/mL (≈ 5.4 µM); in the assay on Enterococcus faecalis [12], 4 µg/mL (≈ 10.8 µM); against Enterococcus faecium [17], 4 µg/mL (≈ 10.8 µM).

With `CN[C@H](CC(C)C)C(=O)N[C@H]1C(=O)N[C@@H](CC(N)=O)C(=O)N[C@H]2C(=O)N[C@H]3C(=O)N[C@H](C(=O)N[C@H](C(=O)O)c4cc(O)cc(O)c4-c4cc3ccc4O)[C@H](O)c3ccc(c(Cl)c3)Oc3cc2cc(c3O[C@@H]2O[C@H](CO)[C@@H](O)[C@H](O)[C@H]2O[C@H]2C[C@](C)(N)[C@H](O)[C@H](C)O2)Oc2ccc(cc2Cl)[C@H]1O` [VANCOMYCIN], the minimum inhibitory concentration (MIC) was > 32 µg/mL with Enterococcus faecium [9]; 1 µg/mL (≈ 0.69 µM) against Enterococcus faecalis [11]; 1 µg/mL (≈ 0.69 µM) against Enterococcus faecalis [21]; > 32 µg/mL against Enterococcus faecalis [22]; 1 µg/mL (≈ 0.69 µM) in the assay on Enterococcus faecalis [23]; > 32 µg/mL against Enterococcus faecalis [24]. Also, the MIC with Enterococcus faecalis [18] was 32 µg/mL (≈ 22.1 µM); with Enterococcus faecalis [25] it was > 32 µg/mL.
